Experimental data taken from ChEMBL document CHEMBL1158040, “Biological activities and 3D QSAR studies of a series of Delisea pulchra (cf. fimbriata) derived natural products” (J Nat Prod, 2006).
In brackets after ≈: the same amount, converted by molar mass. Activity calls are given as the source filed them. No cut-off for these calls is given here.

How the values were obtained:
Penicillium oxalicum [1] = experiment: Antimicrobial activity against Penicillium oxalicum at 1 ug; format: functional; details: for zone of inhibition at 1 µg/disc: read-out: IZ
In short: (§1)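 Direct bioautography: each compound is spotted onto TLC plates and the solvent evaporated. The test organism is then grown directly on the plate. Growth inhibition is scored at the spot as active (+) or very active (++). Where a number is given, it is the radius in mm of the inhibition zone around the spot.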

Escherichia coli [2] = experiment: Antimicrobial activity against Escherichia coli at 1 ug; format: functional, organism-based; in short: as §1
Bacillus subtilis [3] = experiment: Antimicrobial activity against Bacillus subtilis at 10 ug; format: functional, organism-based; in short: as §1
Micrococcus luteus [4] = experiment: Antimicrobial activity against Micrococcus luteus at 5 ug; format: functional, organism-based; in short: as §1
Penicillium oxalicum [5] = experiment: Antimicrobial activity against Penicillium oxalicum at 0.1 ug; format: functional; details: for zone of inhibition at 0.1 µg/disc: read-out: IZ; in short: as §1
[6] = Inhibition of PKC
Micrococcus luteus [7] = experiment: Antimicrobial activity against Micrococcus luteus at 10 ug; format: functional, organism-based; in short: as §1
Bacillus subtilis [8] = experiment: Antimicrobial activity against Bacillus subtilis at 5 ug; format: functional, organism-based; in short: as §1
Escherichia coli [9] = experiment: Antimicrobial activity against Escherichia coli at 5 ug; format: functional, organism-based; in short: as §1
Penicillium oxalicum [10] = experiment: Antimicrobial activity against Penicillium oxalicum at 10 ug; format: functional; details: for zone of inhibition at 10 µg/disc: read-out: IZ; in short: as §1
Penicillium oxalicum [11] = experiment: Antimicrobial activity against Penicillium oxalicum at 5 ug; format: functional; details: for zone of inhibition at 5 µg/disc: read-out: IZ; in short: as §1
Penicillium oxalicum [12] = experiment: Antimicrobial activity against Penicillium oxalicum at 0.01 ug; format: functional; in short: as §1
Micrococcus luteus [13] = experiment: Antimicrobial activity against Micrococcus luteus at 1 ug; format: functional, organism-based; in short: as §1
Escherichia coli [14] = experiment: Antimicrobial activity against Escherichia coli at 10 ug; format: functional, organism-based; in short: as §1
Bacillus subtilis [15] = experiment: Antimicrobial activity against Bacillus subtilis at 1 ug; format: functional, organism-based; in short: as §1
Escherichia coli [16] = experiment: Antimicrobial activity against Escherichia coli at 0.1 ug; format: functional, organism-based; in short: as §1
ZR-75-1 = experiment: Cytotoxicity against human ZR-75-1 cells; format: functional; details: read-out: ED50 (the source's name)
Bacillus subtilis [17] = experiment: Antimicrobial activity against Bacillus subtilis at 0.1 ug; format: functional, organism-based; in short: as §1
Lu1 = experiment: Cytotoxicity against human Lu1 cells; format: functional; details: read-out: ED50 (the source's name)
KB [18] = experiment: Cytotoxicity against vinblastine-sensitive human KB cells; format: functional; details: read-out: ED50 (the source's name)
KB [19] = experiment: Cytotoxicity against vinblastine-resistant human KB cells; format: functional; details: read-out: ED50 (the source's name)
In short: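 The vinblastine-resistant KB-V1 line was tested both with and without added vinblastine in the cultured tumour-cell cytotoxicity panel. Results are reported as ED50.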

LNCaP = experiment: Cytotoxicity against human LNCAP cells; format: functional; details: read-out: ED50 (the source's name)
Micrococcus luteus [20] = experiment: Antimicrobial activity against Micrococcus luteus at 0.1 ug; format: functional, organism-based; in short: as §1
[21] = biological target: Human immunodeficiency virus type 1 reverse transcriptase (Human immunodeficiency virus 1) (UniProt Q72547); experiment: Inhibition of HIV1 RT at 200 uM
In short: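 HIV-1 reverse transcriptase inhibition was measured in an ELISA-based system.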

Plasmodium falciparum [22] = experiment: Antimalarial activity against chloroquine-sensitive Plasmodium falciparum D6 at 10 ug/ml; format: functional
KB [23] = experiment: Cytotoxicity against human KB cells; format: functional; details: read-out: ED50 (the source's name)
[24] = Inhibition of TK assessed as residual activity at 200 ug/ml
In short: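 The enzyme was tyrosine kinase p56lck, with test compounds at 200 μg/mL. The read-out is the remaining enzyme activity.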

Plasmodium falciparum [25] = experiment: Antimalarial activity against chloroquine-resistant Plasmodium falciparum W2; format: functional, organism-based
In short: (§2)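 In vitro growth inhibition of Plasmodium falciparum clones D6 (chloroquine-sensitive) and W2 (chloroquine-resistant); IC50 reported in μg/mL.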

[26] = Selectivity index, ratio of IC50 for human KB cells to IC50 for Plasmodium falciparum D6; format: toxicity, cell-based; details: KB cells versus Plasmodium falciparum D6, read-out: Ratio IC50
In short: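 Plasmodium falciparum clones were assayed in vitro: D6 (chloroquine-sensitive) and W2 (chloroquine-resistant). IC50 is in μg/mL. The selectivity index is the ratio of the antimalarial to the cytotoxic activity.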

Plasmodium falciparum [27] = experiment: Antimalarial activity against chloroquine-sensitive Plasmodium falciparum D6; format: functional, organism-based; in short: as §2

| Compound | zone of inhibition at 1 µg/disc (Penicillium oxalicum [1]) | Activity (Escherichia coli [2]) | Activity (Bacillus subtilis [3]) | Activity (Micrococcus luteus [4]) | Activity (Penicillium oxalicum [5]) | Activity (Micrococcus luteus [7]) | Activity (Bacillus subtilis [8]) | Activity (Escherichia coli [9]) | zone of inhibition at 10 µg/disc (Penicillium oxalicum [10]) | zone of inhibition at 5 µg/disc (Penicillium oxalicum [11]) | Activity (Micrococcus luteus [13]) | Activity (Escherichia coli [14]) | Activity (Bacillus subtilis [15]) | Activity (Escherichia coli [16]) | EC50 (ZR-75-1) | Activity (Bacillus subtilis [17]) | EC50 (Lu1) | EC50 (KB [18]) | Activity (Micrococcus luteus [20]) | EC50 (KB [23]) | also measured |
| --- | --- | --- | --- | --- | --- | --- | --- | --- | --- | --- | --- | --- | --- | --- | --- | --- | --- | --- | --- | --- | --- |
| CCCCCCCC/C=C(\Br)C(O)C(Br)Br (centres undefined) | 5 mm | inactive | Active | Active | inactive | Active | Active | inactive | 8 mm | 8 mm | inactive | Active | inactive | inactive |  |  |  |  |  |  | IC50 [6]: ≥ 200 µM; Activity (Penicillium oxalicum [12]): inactive |
| CCCCC1=C(Br)C(OC)(C(Br)Br)OC1=O (centres undefined) |  | Active | inactive | Active | inactive | Active | inactive | Active |  |  | Active | Active | inactive | inactive | 6.7 µg/mL (≈ 15.9 µM) | inactive | > 20 µg/mL | 10.5 µg/mL (≈ 24.9 µM) | inactive | 7.6 µg/mL (≈ 18.1 µM) | Activity (Penicillium oxalicum [1]): inactive; EC50 (KB [19]): 8 µg/mL (≈ 19 µM); Activity (Penicillium oxalicum [10]): inactive; Activity (Penicillium oxalicum [11]): inactive; EC50 (LNCaP): 6.6 µg/mL (≈ 15.7 µM); Activity [21]: inactive; Activity (Plasmodium falciparum [22]): >50% |
| CCC[C@@H](O)C1=C(Br)[C@@](CI)(OC)OC1=O | 10 mm | inactive | Active | Active | inactive | Active | Active | Active | 14 mm | 16 mm | inactive | Active | inactive | inactive |  | inactive |  |  | inactive |  | Activity [24]: 77.2% |
| CCC[C@@H](OC(C)=O)C1=C(Br)[C@@](OC)(C(Br)Br)OC1=O | 6 mm | inactive | Active | Active | inactive | Active | Active | inactive | 16 mm | 14 mm | inactive | inactive | inactive | inactive | 2.8 µg/mL (≈ 5.85 µM) | inactive | > 20 µg/mL | 3.9 µg/mL (≈ 8.14 µM) | inactive | 4.1 µg/mL (≈ 8.56 µM) | IC50 (Plasmodium falciparum [25]): > 10 µg/mL; selectivity ratio [26]: 1; IC50 (Plasmodium falciparum [27]): 5 µg/mL (≈ 10.4 µM); Activity [24]: 22.7%; EC50 (KB [19]): 6.2 µg/mL (≈ 12.9 µM); EC50 (LNCaP): 3.6 µg/mL (≈ 7.52 µM); Activity [21]: inactive |
| CCC[C@@H](OC(C)=O)C1=C(Br)/C(=C\Br)OC1=O [ACETOXYFIMBROLIDE] | 14 mm | inactive | Active | Active |  | Active | Active | inactive | 18 mm | 22 mm | Active | inactive | Active | inactive |  | inactive |  |  | Active |  | zone of inhibition at 0.1 µg/disc (Penicillium oxalicum [5]): 6 mm; Activity (Penicillium oxalicum [12]): inactive |
| CCC[C@@H](O)C1=C(Br)[C@](CI)(OC)OC1=O | 2 mm | inactive | Active | Active | inactive | Active | inactive | Active | 6 mm | 6 mm | inactive | Active | inactive | inactive | 6.4 µg/mL (≈ 15.8 µM) | inactive | > 20 µg/mL | > 20 µg/mL | inactive | > 20 µg/mL | Activity [24]: 55.7%; EC50 (KB [19]): > 20 µg/mL; EC50 (LNCaP): 9.1 µg/mL (≈ 22.5 µM); Activity [21]: inactive; Activity (Plasmodium falciparum [22]): >50% |
| CCC[C@@H](OC(C)=O)C1=C(Br)[C@](C)(OC)OC1=O | 8 mm | inactive | Active | Active | inactive | Active | Active | inactive | 16 mm | 12 mm | inactive | inactive | inactive | inactive | 4 µg/mL (≈ 12.5 µM) | inactive | > 20 µg/mL | 5.6 µg/mL (≈ 17.4 µM) | inactive | 3.9 µg/mL (≈ 12.1 µM) | Activity [24]: 86%; EC50 (KB [19]): 4.7 µg/mL (≈ 14.6 µM); EC50 (LNCaP): 3.6 µg/mL (≈ 11.2 µM); Activity [21]: inactive; Activity (Plasmodium falciparum [22]): >50% |
| CCC[C@@H](OC(C)=O)C1=C(Br)[C@@](C)(OC)OC1=O | 3 mm | inactive | inactive | Active | inactive | Active | inactive | inactive | 8 mm | 6 mm | Active | inactive | inactive | inactive | 2.4 µg/mL (≈ 7.47 µM) | inactive | > 20 µg/mL | 10.7 µg/mL (≈ 33.3 µM) | inactive | 5.4 µg/mL (≈ 16.8 µM) | EC50 (KB [19]): 2.8 µg/mL (≈ 8.72 µM); EC50 (LNCaP): 1.7 µg/mL (≈ 5.29 µM); Activity [21]: inactive; Activity (Plasmodium falciparum [22]): >50% |
| CCC[C@@H](O)C1=C(Br)/C(=C\Br)OC1=O [HYDROXYFIMBROLIDE] | 21 mm | Active | Active | Active |  | Active | Active | Active | 28 mm | 31 mm | Active | Active | Active |  | 0.3 µg/mL (≈ 0.92 µM) | Active | 0.6 µg/mL (≈ 1.84 µM) | 0.2 µg/mL (≈ 0.614 µM) | inactive | 0.5 µg/mL (≈ 1.53 µM) | zone of inhibition at 0.1 µg/disc (Penicillium oxalicum [5]): 6 mm; EC50 (KB [19]): 1.1 µg/mL (≈ 3.37 µM); Activity (Penicillium oxalicum [12]): inactive; EC50 (LNCaP): < 0.1 µg/mL; Activity [21]: inactive; Activity (Plasmodium falciparum [22]): >50% |
| CCC[C@@H](O)C1=C(Br)/C(=C\Cl)OC1=O |  |  |  |  |  |  |  |  |  |  |  |  |  |  |  |  |  |  |  |  | Activity [24]: 1.6% |
| CCN(CC)CCCC(C)Nc1ccnc2cc(Cl)ccc12 (centres undefined) [CHLOROQUINE] |  |  |  |  |  |  |  |  |  |  |  |  |  |  |  |  |  |  |  | 17.4 µg/mL (≈ 54.4 µM) |  |
| CCC[C@@H](O)C1=C(Br)/C(=C\I)OC1=O |  |  |  |  |  |  |  |  |  |  |  |  |  |  |  |  |  |  |  |  | Activity [24]: 5.8% |
| CCC[C@@H](OC(C)=O)C1=C(Br)[C@](OC)(C(Br)Br)OC1=O | 4 mm | inactive | inactive | inactive | inactive | inactive | inactive | inactive | 9 mm | 8 mm | inactive | inactive | inactive | inactive | 3.8 µg/mL (≈ 7.93 µM) | inactive | > 20 µg/mL | 5.3 µg/mL (≈ 11.1 µM) | inactive | 6.1 µg/mL (≈ 12.7 µM) | IC50 (Plasmodium falciparum [25]): > 10 µg/mL; selectivity ratio [26]: 2; IC50 (Plasmodium falciparum [27]): 3.8 µg/mL (≈ 7.93 µM); Activity [24]: 87.5%; EC50 (KB [19]): 6.1 µg/mL (≈ 12.7 µM); EC50 (LNCaP): 4.5 µg/mL (≈ 9.4 µM); Activity [21]: inactive |
